Data taken from ChEMBL document CHEMBL2311465, “Synthesis of novel naphthoquinone aliphatic amides and esters and their anticancer evaluation” (Eur J Med Chem, 2013).
Calls of active or inactive are those of the source. The rule behind the calls is not given here.

Experiments:
KB = experiment: Cytotoxicity against human KB cells after 3 days by resazurin microplate assay; type: functional, cell-based; settings: 72 h
How it was run: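 KB cells (ATCC CCL-17) harvested in log phase and diluted to 7 × 10^4 cells/mL, then added to samples diluted in 0.5% DMSO. Incubated 3 days at 37 °C, 5% CO2, then resazurin added and plates held 4 h at 37 °C. Fluorescence read at ex 530/em 590 nm. IC50 fitted from 6 two-fold serial concentrations; six replicate experiments.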

Vero = experiment: Cytotoxicity against african geen monkey Vero cells after 4 days by GFP reporter assay; type: cell-based, Chlorocebus sabaeus
How it was run: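 Vero cells (GFP-expressing, grown with geneticin at 37 °C, 5% CO2) added to test compounds diluted in 0.5% DMSO and incubated 4 days at 37 °C, 5% CO2. Bottom-read fluorescence at ex 485/em 535 nm; day-0 background subtracted from the day-4 signal. Typical values from six replicate experiments.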

[1] = biological target: DNA topoisomerase 2-alpha (Homo sapiens) (UniProt P11388); experiment: Inhibition of human topoisomerase 2-alpha-mediated decatenation of kinetoplast DNA at 50 uM after 1 hr by agarose gel electrophoretic analysis
How it was run: (§1)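 kDNA (60 ng) incubated with 2 units of human TopoIIα, with or without compound, for 1 h at 37 °C. Buffer: 50 mM Tris-Cl pH 8.0, 150 mM NaCl, 10 mM MgCl2, 0.5 mM dithiothreitol, 2 mM ATP. Decatenation judged by presence or absence of enzyme activity.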

[2] = biological target: DNA topoisomerase 2-alpha (Homo sapiens) (UniProt P11388); experiment: Inhibition of human topoisomerase 2-alpha-mediated decatenation of kinetoplast DNA at 5 uM after 1 hr by agarose gel electrophoretic analysis; how it was run: as §1
[3] = biological target: DNA topoisomerase 2-alpha (Homo sapiens) (UniProt P11388); experiment: Inhibition of human topoisomerase 2-alpha-mediated decatenation of kinetoplast DNA at 10 to 20 uM after 1 hr by agarose gel electrophoretic analysis; how it was run: as §1
[4] = Chlorocebus sabaeus, Vero, 96 h, read-out: IC50

Sequence of DNA topoisomerase 2-alpha (Homo sapiens) (P11388 whole entry): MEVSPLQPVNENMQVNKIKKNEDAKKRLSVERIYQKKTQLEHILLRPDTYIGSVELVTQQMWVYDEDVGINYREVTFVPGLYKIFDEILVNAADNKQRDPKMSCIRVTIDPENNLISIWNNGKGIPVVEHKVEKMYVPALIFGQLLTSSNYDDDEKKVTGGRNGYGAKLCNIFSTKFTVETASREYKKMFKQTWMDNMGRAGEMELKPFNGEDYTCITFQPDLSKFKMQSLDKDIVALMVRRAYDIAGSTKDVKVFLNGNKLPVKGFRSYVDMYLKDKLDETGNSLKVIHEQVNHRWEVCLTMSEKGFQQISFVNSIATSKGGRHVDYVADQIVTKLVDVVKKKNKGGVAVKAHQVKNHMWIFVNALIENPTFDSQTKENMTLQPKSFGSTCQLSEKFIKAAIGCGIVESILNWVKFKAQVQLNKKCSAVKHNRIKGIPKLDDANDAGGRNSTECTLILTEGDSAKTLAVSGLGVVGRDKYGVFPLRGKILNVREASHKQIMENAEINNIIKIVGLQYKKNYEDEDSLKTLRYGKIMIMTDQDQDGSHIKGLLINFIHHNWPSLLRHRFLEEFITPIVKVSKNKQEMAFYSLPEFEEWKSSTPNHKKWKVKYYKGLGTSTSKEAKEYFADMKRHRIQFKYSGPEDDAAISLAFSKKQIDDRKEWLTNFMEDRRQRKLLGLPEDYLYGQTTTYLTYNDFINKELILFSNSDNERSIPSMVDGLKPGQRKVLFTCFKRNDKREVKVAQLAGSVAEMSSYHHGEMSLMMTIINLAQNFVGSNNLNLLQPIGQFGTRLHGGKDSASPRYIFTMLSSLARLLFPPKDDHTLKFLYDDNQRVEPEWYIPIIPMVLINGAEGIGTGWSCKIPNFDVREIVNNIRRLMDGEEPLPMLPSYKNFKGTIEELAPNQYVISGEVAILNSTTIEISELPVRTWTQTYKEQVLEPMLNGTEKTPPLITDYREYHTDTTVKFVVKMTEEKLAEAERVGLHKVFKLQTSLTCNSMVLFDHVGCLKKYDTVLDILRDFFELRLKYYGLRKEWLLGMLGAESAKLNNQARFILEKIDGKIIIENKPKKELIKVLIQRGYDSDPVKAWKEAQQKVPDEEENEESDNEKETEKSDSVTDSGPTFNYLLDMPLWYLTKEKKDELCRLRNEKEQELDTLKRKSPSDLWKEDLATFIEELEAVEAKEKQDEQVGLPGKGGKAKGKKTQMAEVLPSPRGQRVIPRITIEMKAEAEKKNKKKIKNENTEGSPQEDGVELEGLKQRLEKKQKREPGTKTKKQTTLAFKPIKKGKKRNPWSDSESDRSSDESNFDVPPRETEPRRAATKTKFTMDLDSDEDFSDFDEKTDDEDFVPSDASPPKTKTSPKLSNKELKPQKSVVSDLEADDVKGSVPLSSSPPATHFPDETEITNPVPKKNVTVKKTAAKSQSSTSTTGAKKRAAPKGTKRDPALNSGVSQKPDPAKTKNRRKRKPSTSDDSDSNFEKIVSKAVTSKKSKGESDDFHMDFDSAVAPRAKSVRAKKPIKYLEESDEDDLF

| Compound | IC50 (KB) | IC50 (Vero; [4]) | further results |
| --- | --- | --- | --- |
| CCCC(=O)OCC(C)(C)CC1=C(O)C(=O)c2ccccc2C1=O | 43 µM |  |  |
| CCCCCCCCCCCCCCCCCC(=O)NCC(C)(C)CC1=C(O)C(=O)c2ccccc2C1=O | 6.35 µM | 5.76 µM |  |
| CCCCCCCCCCCC(=O)NCC(C)(C)CC1=C(O)C(=O)c2ccccc2C1=O | 12.8 µM | 13.9 µM |  |
| CCC(C)C(=O)OCC(C)(C)CC1=C(O)C(=O)c2ccccc2C1=O (configuration not stated) | 4.65 µM |  |  |
| CCCC(C)C(=O)OCC(C)(C)CC1=C(O)C(=O)c2ccccc2C1=O (configuration not stated) | 1.76 µM |  | inhibition [1]: Active |
| CCCCCC(=O)NCC(C)(C)CC1=C(O)C(=O)c2ccccc2C1=O | 40.2 µM | 46.6 µM |  |
| CC(C)C(=O)OCC(C)(C)CC1=C(O)C(=O)c2ccccc2C1=O | 14.4 µM |  |  |
| CCCCCCCCCCCCCC(=O)NCC(C)(C)CC1=C(O)C(=O)c2ccccc2C1=O | 25.1 µM | 9.81 µM |  |
| CCCCCCCC(=O)NCC(C)(C)CC1=C(O)C(=O)c2ccccc2C1=O | 24.6 µM | 18.4 µM |  |
| CCCCCCCCC(=O)OCC(C)(C)CC1=C(O)C(=O)c2ccccc2C1=O | 38.7 µM |  |  |
| CCC(C)C(=O)NCC(C)(C)CC1=C(O)C(=O)c2ccccc2C1=O (configuration not stated) | 102 µM |  | IC50 (Vero; vero): Non-toxic |
| CCCCCCCCC(=O)NCC(C)(C)CC1=C(O)C(=O)c2ccccc2C1=O | 19.7 µM | 16.7 µM |  |
| CCCCCCCCCCCCCCCC(=O)OCC(C)(C)CC1=C(O)C(=O)c2ccccc2C1=O | 27.1 µM |  | inhibition [1]: Active |
| CC(C)C(=O)NCC(C)(C)CC1=C(O)C(=O)c2ccccc2C1=O | 94.6 µM |  | IC50 (Vero; vero): Non-toxic |
| CCCCC(=O)OCC(C)(C)CC1=C(O)C(=O)c2ccccc2C1=O | 27.8 µM |  |  |
| CCCCCCCCCCCCCCCCCC(=O)OCC(C)(C)CC1=C(O)C(=O)c2ccccc2C1=O | 76.7 µM |  |  |

| Compound | IC50 (KB) | IC50 (Vero; [4]) | further results |
| --- | --- | --- | --- |
| CCCCCCCC(=O)OCC(C)(C)CC1=C(O)C(=O)c2ccccc2C1=O | 38.3 µM |  |  |
| CCCCCCCCCC(=O)OCC(C)(C)CC1=C(O)C(=O)c2ccccc2C1=O | 55.5 µM |  |  |
| CCCCCCC(C)C(=O)NCC(C)(C)CC1=C(O)C(=O)c2ccccc2C1=O (configuration not stated) | 23.7 µM | 15.5 µM |  |
| CCCCCCCCCCC(=O)NCC(C)(C)CC1=C(O)C(=O)c2ccccc2C1=O | 17.6 µM | 14.9 µM |  |
| CCCCCCC(=O)OCC(C)(C)CC1=C(O)C(=O)c2ccccc2C1=O | 14.4 µM |  |  |
| CCCCCCCCCCCC(=O)OCC(C)(C)CC1=C(O)C(=O)c2ccccc2C1=O | 35.7 µM |  |  |
| CCCCCC(=O)OCC(C)(C)CC1=C(O)C(=O)c2ccccc2C1=O | 41 µM |  |  |
| CCCCCCCCCCCCCC(=O)OCC(C)(C)CC1=C(O)C(=O)c2ccccc2C1=O | 51.4 µM |  |  |
| CCC(=O)OCC(C)(C)CC1=C(O)C(=O)c2ccccc2C1=O | 84.4 µM |  |  |
| CCCCCCCCCCC(=O)OCC(C)(C)CC1=C(O)C(=O)c2ccccc2C1=O | 54.8 µM |  |  |
| COc1cccc2c1C(=O)c1c(O)c3c(c(O)c1C2=O)C[C@@](O)(C(=O)CO)C[C@@H]3O[C@H]1C[C@H](N)[C@H](O)[C@H](C)O1 [DOXORUBICIN] | 0.96 µM |  |  |
| CCCCCCC(C)C(=O)OCC(C)(C)CC1=C(O)C(=O)c2ccccc2C1=O (configuration not stated) | 16.8 µM |  |  |
| CCCCCCCCCC(=O)NCC(C)(C)CC1=C(O)C(=O)c2ccccc2C1=O | 18.5 µM | 15 µM |  |
| CCCCCCCCCCCCCCCC(=O)NCC(C)(C)CC1=C(O)C(=O)c2ccccc2C1=O | 5.12 µM | 5.6 µM | inhibition [2]: inactive; inhibition [3]: Active; inhibition [1]: Active |
| CCCC(C)C(=O)NCC(C)(C)CC1=C(O)C(=O)c2ccccc2C1=O (configuration not stated) | 47.1 µM | 48.1 µM | inhibition [1]: Active |
| CCCCCCC(=O)NCC(C)(C)CC1=C(O)C(=O)c2ccccc2C1=O | 28.2 µM | 24.8 µM |  |
